Measurements as given in ChEMBL document CHEMBL1136558, “Inhibition of mast cell leukotriene release by thiourea derivatives” (Bioorg Med Chem Lett, 2003).

What follows are compounds tested on RBL-2H3 (assay: Inhibition of IgE receptor/FcERI mediated leukotriene release from rat RBL-2H3 cells).
Type: functional, cell-based
Summary of the method: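 RBL-2H3 rat mast cells were sensitized with monoclonal anti-DNP IgE ([…]) for 1 h at 37 °C, washed to remove unbound IgE, and overlaid with PIPES-buffered saline containing 1 mM CaCl2. Cells were preincubated with compound or vehicle, then challenged with 20 ng/mL DNP-BSA for 30 min at 37 °C and centrifuged at 200g for 10 min at 4 °C. LTC4 was measured in cell-free supernatants and reported as IC50.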

Row | Compound | IC50
1 | S=C(NCCc1c[nH]c2ccccc12)Nc1ccc(Br)cn1 | 6.1 µM
2 | CCOC(=O)Cc1csc(/N=C(\S)N[C@H](C)c2cccc3ccccc23)n1 | 0.002 µM
3 | Cc1ccc(N/C(S)=N/[C@H](C)c2cccc3ccccc23)nc1 | 0.005 µM
4 | C[C@H](/N=C(\S)Nc1nccs1)c1cccc2ccccc12 | > 100 µM
5 | Cc1cccc(N/C(S)=N/[C@@H](C)c2cccc3ccccc23)n1 | 1.6 µM
6 | C[C@@H](/N=C(\S)Nc1ccccn1)c1cccc2ccccc12 | > 100 µM
7 | C[C@@H](/N=C(\S)Nc1nccs1)c1cccc2ccccc12 | > 100 µM
8 | Cc1ccc(N/C(S)=N/[C@@H](C)c2cccc3ccccc23)nc1 | > 100 µM
9 | Cc1cc(C)nc(N/C(S)=N/[C@H](C)c2cccc3ccccc23)c1 | > 100 µM
10 | C[C@H](/N=C(\S)Nc1ccccn1)c1cccc2ccccc12 | > 100 µM
11 | Oc1ccc(CC/N=C(\S)Nc2ccc(Br)cn2)cc1 | 16.8 µM
12 | C[C@H](/N=C(\S)Nc1nc2ccccc2s1)c1cccc2ccccc12 | > 100 µM
13 | S=C(NCCc1c[nH]c2ccccc12)Nc1ccc(Cl)cn1 | 4.9 µM
14 | C[C@H](/N=C(\S)Nc1ccc(Br)cn1)c1cccc2ccccc12 | > 100 µM
15 | C[C@@H](/N=C(\S)Nc1ccc(Cl)cn1)c1cccc2ccccc12 | > 100 µM
16 | Cc1csc(N/C(S)=N/[C@@H](C)c2cccc3ccccc23)n1 | 83.2 µM
17 | C[C@@H](/N=C(\S)Nc1nc2ccccc2s1)c1cccc2ccccc12 | 18.9 µM
18 | Cc1cccc2sc(N/C(S)=N/[C@H](C)c3cccc4ccccc34)nc12 | > 100 µM
19 | Oc1ccc(CC/N=C(\S)Nc2ccccn2)cc1 | 8.5 µM
20 | Oc1ccc(CC/N=C(\S)Nc2ccc(Cl)cn2)cc1 | 12.6 µM
21 | COc1ccc2nc(/N=C(\S)N[C@H](C)c3cccc4ccccc34)sc2c1 | > 100 µM
22 | Cc1csc(N/C(S)=N/[C@H](C)c2cccc3ccccc23)n1 | 25.9 µM
23 | Cc1cc(C)nc(N/C(S)=N/[C@@H](C)c2cccc3ccccc23)c1 | > 100 µM
24 | COc1cc2ncnc(Nc3cc(Br)c(O)c(Br)c3)c2cc1OC | 6.8 µM
25 | Cc1cccc2sc(N/C(S)=N/[C@@H](C)c3cccc4ccccc34)nc12 | > 100 µM
26 | CCOC(=O)Cc1csc(/N=C(\S)N[C@@H](C)c2cccc3ccccc23)n1 | 0.002 µM
